Experimental data taken from paper PMC9359405 (International Journal of Nanomedicine, 2022).

Experiments:
Assay type in all cases: in vivo, Wistar rats
P-gp = assay: Immunohistochemistry of efflux proteins in brain tissue; details: intranasal 1.25 mg/kg, 14 days, score 0-12
MRP1 = assay: as above; details: intranasal 1.25 mg/kg, 14 days, score 0-12
BCRP = assay: as above; details: intranasal 1.25 mg/kg, 14 days, score 0-12
[1] = Pharmacokinetics in blood and vital organs; details: for CL/F: gavage; for AUC(0-t) / Cmax / MRT last / Tmax / half-life: male, Wistar, rat, po
Outline: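 Male Wistar rats (200±20 g) received the test compound as an aqueous solution by gavage. Five rats were sampled at each of 11 times from 5 min to 24 h, and blood and organs were collected and weighed. Tissue homogenates (1% perchloric acid) and plasma (6% perchloric acid) were deproteinized, extracted into ethyl acetate at pH 11.8, and analysed by HPLC at 308 nm. Mean±SD, n=5.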

[2] = nasal NEs vs gavage HupA aqueous solution

C/C=C1\[C@H]2C=C(C)C[C@]1(N)c1ccc(=O)[nH]c1C2 [HupA Solution, huperzine A]
P-gp protein expression (immunoreactive score) (P-gp): higher in the HupA aqueous solution group than in the blank control group | MRP1 protein expression (immunoreactive score) (MRP1): higher in the HupA aqueous solution group than in the blank control group | BCRP protein expression (immunoreactive score) (BCRP): higher in the HupA aqueous solution group than in the blank control group | CL/F ([1]; Brain): 42.63 ± 7.93 mL·h | CL/F ([1]; Heart): 7.26 ± 0.05 mL·h | CL/F ([1]; Kidney): 0.91 ± 0.02 mL·h | CL/F ([1]; Liver): 2.88 ± 0.15 mL·h | CL/F ([1]; Lung): 4.03 ± 0.09 mL·h | CL/F ([1]; Plasma): 9.88 ± 0.89 mL·h | CL/F ([1]; Spleen): 2.45 ± 0.03 mL·h | AUC(0-t) ([1]; brain): 28.6 ± 5.72 ng·h/mL | Cmax ([1]; brain): 15 ± 4.25 ng/mL | MRT last ([1]; brain): 1.49 ± 0.12 h | Tmax ([1]; brain): 0.5 h | half-life ([1]; brain): 1.27 ± 0.16 h | AUC(0-t) ([1]; heart): 163 ± 5.85 ng·h/mL | Cmax ([1]; heart): 163 ± 7.33 ng/mL | MRT last ([1]; heart): 1.6 ± 0.05 h | Tmax ([1]; heart): 0.5 h | half-life ([1]; heart): 2.21 ± 0.68 h | AUC(0-t) ([1]; kidney): 1350 ± 33.3 ng·h/mL | Cmax ([1]; kidney): 567 ± 40.6 ng/mL | MRT last ([1]; kidney): 2.78 ± 0.05 h | Tmax ([1]; kidney): 1 h | half-life ([1]; kidney): 2.1 ± 0.1 h | AUC(0-t) ([1]; liver): 424 ± 22.9 ng·h/mL | Cmax ([1]; liver): 256 ± 8.27 ng/mL | MRT last ([1]; liver): 1.95 ± 0.04 h | Tmax ([1]; liver): 0.5 h | AUC(0-t) ([1]; lung): 288 ± 13 ng·h/mL | Cmax ([1]; lung): 173 ± 14.1 ng/mL | MRT last ([1]; lung): 2.28 ± 0.06 h | Tmax ([1]; lung): 1 h | half-life ([1]; lung): 2.49 ± 0.13 h | AUC(0-t) ([1]; plasma): 119 ± 10.1 ng·h/mL | Cmax ([1]; plasma): 109 ± 8.99 ng/mL | MRT last ([1]; plasma): 1.31 ± 0.12 h | Tmax ([1]; plasma): 0.5 h | half-life ([1]; plasma): 1.77 ± 0.83 h | AUC(0-t) ([1]; spleen): 485 ± 5.11 ng·h/mL | Cmax ([1]; spleen): 195 ± 4.58 ng/mL | MRT last ([1]; spleen): 2.03 ± 0.06 h | Tmax ([1]; spleen): 1 h | Concentration (C) of the drug in brain tissue at the same time point (order) [1, 2]: CLf-HupA-NE>CHupA-NE>CHupA aqueous solution | Duration of action in the brain (T) (order) [1, 2]: TLf-HupA-NE>THupA-NE>THupA aqueous solution
